# TRPC6 inhibitor: mouse TRPC6 channel inhibition. B-score at 10 µM. actives 1.1% (n = 310,000). HEK293-TRPC6, membrane potential dye, ACh-evoked depolarization; stronger effect = lower value;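 active means B-score under library mean minus 3 SD, initial fluorescence not abnormally high, positive integrated signal ratio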;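 further: B-score derived from integrated fluorescence ratio over the kinetic read; more negative B-score means stronger inhibition of depolarization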
# Target sequence (Q61143 whole entry, looked up): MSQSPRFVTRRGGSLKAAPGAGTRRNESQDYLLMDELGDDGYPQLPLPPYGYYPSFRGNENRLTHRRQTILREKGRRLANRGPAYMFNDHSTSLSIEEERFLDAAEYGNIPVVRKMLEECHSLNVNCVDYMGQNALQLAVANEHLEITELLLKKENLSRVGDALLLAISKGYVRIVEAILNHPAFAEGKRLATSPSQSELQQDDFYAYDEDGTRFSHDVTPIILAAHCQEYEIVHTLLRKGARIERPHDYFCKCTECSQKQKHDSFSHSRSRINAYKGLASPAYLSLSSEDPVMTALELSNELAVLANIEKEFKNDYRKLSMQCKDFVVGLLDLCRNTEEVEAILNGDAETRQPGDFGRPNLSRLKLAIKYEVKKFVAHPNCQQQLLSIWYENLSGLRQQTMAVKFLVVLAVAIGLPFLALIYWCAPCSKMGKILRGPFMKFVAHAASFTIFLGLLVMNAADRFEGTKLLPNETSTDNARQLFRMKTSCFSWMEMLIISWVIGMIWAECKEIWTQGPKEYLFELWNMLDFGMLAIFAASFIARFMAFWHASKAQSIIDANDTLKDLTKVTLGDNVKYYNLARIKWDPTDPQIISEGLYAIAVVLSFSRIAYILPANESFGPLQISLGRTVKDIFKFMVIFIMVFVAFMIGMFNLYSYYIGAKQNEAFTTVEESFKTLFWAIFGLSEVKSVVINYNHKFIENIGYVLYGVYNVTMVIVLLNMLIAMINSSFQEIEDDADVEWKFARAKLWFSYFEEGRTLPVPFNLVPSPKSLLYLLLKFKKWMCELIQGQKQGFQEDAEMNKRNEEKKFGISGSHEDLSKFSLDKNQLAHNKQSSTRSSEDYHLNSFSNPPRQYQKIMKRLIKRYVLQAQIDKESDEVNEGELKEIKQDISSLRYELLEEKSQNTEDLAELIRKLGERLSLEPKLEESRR
# TRPC4 inh: TRPC4 (mouse) channel inhibition; Q9QUQ5; HEK293 TRPC4beta/mu-opioid, DAMGO-evoked Fluo4 calcium flux; stronger effect = lower value; B-score at 10 µM; actives 0.39% (n = 300,000);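 active means B-score over 3 SD under the library average, no early fluorescence shift, positive overall ratio signal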
#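 Assay system: Stable TRPC4beta/mu-opioid receptor HEK293 cells | Reagent: DAMGO in two steps, submaximal then maximal | Compound dosing: Single concentration per test compound | Signal: Fluo4 Ca2+ flux fluorescence | Evaluation: Per-well B score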
# TRPC4 agonist: opens the mouse TRPC4 cation channel; Q9QUQ5; HEK293 TRPC4beta/mu-opioid, Fluo4 calcium fluorescence; stronger effect = higher value; B-score at 10 µM; actives 0.49% (n = 310,000); AID 2237;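 active means B-score above 5 SD of library B-scores, and initial fluorescence ratio not above library mean plus 5 SD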;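 further: positive B-score marks a calcium rise read as TRPC4 activation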
#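 Test system: HEK293 cells stably co-expressing mouse TRPC4beta and mu-opioid receptor | Schedule: Fluo4 dye loading 45 min at room temperature, 110 s recording | Measured by: Kinetic Fluo4 calcium fluorescence, 5 s baseline at 1 Hz | Evaluation: B score of integrated ratio | Controls: Buffer (low) and maximal DAMGO (high)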
# TRPC4 potent: allosterically enhances the mouse TRPC4 cation channel; AID 2227; B-score at 10 µM; actives 0.42% (n = 310,000); HEK293 TRPC4beta/mu-opioid, DAMGO EC20, Fluo-4 Ca2+ flux; stronger effect = higher value; Q9QUQ5;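 active means B-score of calcium response area above 5 SD of library B-scores, with initial fluorescence ratio within 5 SD of library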;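 further: B-score of integrated fluorescence ratio over time as area under calcium response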
# TRPC6 activator: mouse TRPC6 channel activation | actives 0.13% (n = 310,000) | Q61143 | B-score at 10 µM | AID 2550 | HEK293-TRPC6 membrane potential dye fluorescence; stronger effect = higher value;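 active means B-score of the integrated fluorescence ratio above library mean plus 3 SD, and starting fluorescence ratio within library mean plus 5 SD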;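 further: higher score means more depolarization so channel activation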
# TRPC4 sel inh 2: second selectivity test of TRPC6 inhibitors: effect on mouse TRPC4; shares compounds with TRPC6 inhibitor; HEK293 TRPC4/MOR, membrane potential dye fluorescence; channel activated by saturating DAMGO dose; inhibition, % at 10 µM; actives 42% (n = 920); AID 2776;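 active means compounds whose fluorescence signal differed from control wells by over 3 SD, either direction, in both duplicate plates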
# TRPC4 spec: selectivity of TRPC6 inhibitors: effect on mouse TRPC4. shares compounds with TRPC6 inhibitor. HEK293 TRPC4/mu-opioid, membrane potential fluorescence. activity change, negative = inhibition, % at 10 µM. actives 61% (n = 920);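 active means rise or fall in signal beyond 3 SD of buffer-only wells in both replicate plates, either sign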;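 further: integrated kinetic ratio of fluorescence range over baseline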
# HEK293 MPD ctr 2-1: second counter-screen for TRPC6 inhibitors: parental HEK293 cells; shares compounds with TRPC6 inhibitor; parental HEK293 membrane potential dye fluorescence; maximal acetylcholine challenge after compound addition; signal change vs control, % at 10 µM; actives 31% (n = 920);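 active means membrane potential signal moving either way by over 3 SD of the maximum-effect control, in both duplicate plates, meaning non-specific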
# HEK293 MPD ctr-1: checks TRPC6 inhibitor effects in parental HEK293 cells. shares compounds with TRPC6 inhibitor. actives 60% (n = 920). membrane potential signal change, % at 10 µM. parental HEK293 membrane potential dye fluorescence;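 active means membrane potential signal shifting up or down by more than 3 SD of buffer-only wells, on both duplicate plates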
# HEK293 MPD ctr-2: checks TRPC6 modulator effects in parental HEK293 cells. shares compounds with TRPC6 inhibitor. membrane potential dye fluorescence. membrane potential signal change, % at 10 µM. actives 51% (n = 2,400). AID 488924;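 active means membrane potential signal moves up or down beyond 5 SD from buffer-only wells, on both duplicate plates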
# HEK293 MPD ctr 2-2: second counter-screen for TRPC6 modulators: effect in parental HEK293 cells. shares compounds with TRPC6 inhibitor. membrane potential dye fluorescence; after compound, maximal acetylcholine stimulation. inhibition, % at 10 µM. actives 14% (n = 2,400). AID 488926;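 active means membrane potential signal drops by more than 5 SD from the mean control signal, in both duplicate plates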;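 further: plate controls were acetylcholine ECmax control wells for no effect and buffer only wells for full effect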
# TRPC4/MOR mod: selectivity of TRPC6 modulators against mouse TRPC4; actives 69% (n = 2,400); shares compounds with TRPC6 inhibitor; percent change from control (negative = decrease, positive = increase), % at 10 µM; HEK293 TRPC4/mu-opioid, membrane potential fluorescence;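 active means membrane potential signal moved up or down beyond 5 SD of buffer control wells, in both duplicate plates, actives on both sides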;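 further: plate controls were assay buffer wells for no effect and DAMGO maximal-effect wells for full effect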
# TRPC4/MOR inh 2: second selectivity test of TRPC6 modulators against mouse TRPC4; inhibition, % at 10 µM; shares compounds with TRPC6 inhibitor; actives 55% (n = 2,400); HEK293 TRPC4/mu-opioid, membrane potential dye fluorescence; stimulated with maximal-effect DAMGO;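 active means drop in membrane potential signal beyond 5 SD of the control wells in both duplicate plates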;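 further: TRPC4 counter screen for TRPC6 hits run under conditions tuned for TRPC6 not TRPC4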
# TRPC6 inh conf: mouse TRPC6 inhibitor confirmation; shares compounds with TRPC6 inhibitor; HEK293-TRPC6, membrane potential dye, ACh-evoked depolarization; inhibition, % at 10 µM; actives 43% (n = 3,300); AID 488960;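 active means fluorescence ratio falls more than 5 SD below the full-stimulation control mean, in both duplicate runs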;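 further: integrated fluorescence ratio of peak minus minimum over baseline after agonist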
# TRPC6 act confirm: confirmation of mouse TRPC6 activators; activation, % at 10 µM; actives 11% (n = 2,800); HEK293-TRPC6 membrane potential dye fluorescence, FDSS; AID 488961; shares compounds with TRPC6 inhibitor;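 active means ratio signal rise beyond 5 SD above unstimulated control wells' mean, seen in both duplicate runs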;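 further: plate controls were buffer EC0 wells for no effect and acetylcholine ECmax response for full effect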
# * = called active by the depositor; i = inactive; . = no result given. The list is not random: actives were taken first. Their share in the collection is about 2.3%.
SMILES,TRPC6 inhibitor,TRPC4 inh,TRPC4 agonist,TRPC4 potent,TRPC6 activator,HEK293 MPD ctr-2,HEK293 MPD ctr 2-2,TRPC4/MOR mod,TRPC4/MOR inh 2,TRPC6 inh conf,TRPC6 act confirm,others
Cc1c(F)cccc1NC(=O)c1ccc2c(c1)CCN2S(C)(=O)=O,i,i,i,i,i,.,.,.,.,.,.,
c1cncc(CNc2ncnc3sccc23)c1,i,i,44*,i,28*,i,i,i,i,i,i,
O=C(COc1ccccc1)Nc1ccncc1Cl,i,i,i,i,i,.,.,.,.,.,.,
CC1=NN(c2ccccc2)C(=O)/C1=C/c1cn(C)c2ccccc12,-5.4*,i,i,i,i,i,i,-12%*,40%*,i,i,
Cc1ccc(O)c(C(=O)c2cc(C#N)c(=O)n(-c3c(C)n(C)n(-c4ccccc4)c3=O)c2)c1,i,i,i,i,i,.,.,.,.,.,.,
Cn1c(-c2ccc(F)cc2)cnc1NCc1cc2c(cc1[N+](=O)[O-])OCO2,-6.2*,i,i,i,i,i,i,-16%*,76%*,72%*,i,
COc1ccc(C)c2sc(N(CCCN(C)C)C(=O)c3ccc4c(c3)OCCO4)nc12,-6.9*,i,i,i,i,.,.,.,.,52%*,i,TRPC4 sel inh 2=47%*;TRPC4 spec=i;HEK293 MPD ctr 2-1=i;HEK293 MPD ctr-1=i
CC(C)(C)C(=O)Cn1c(=N)n(Cc2ccccc2Cl)c2ccccc21,-5.5*,i,i,i,i,164%*,i,22%*,77%*,48%*,.,
CN(CCC#N)C(=S)Nc1ccc(S(=O)(=O)N2CCOCC2)cc1,i,i,i,i,i,.,.,.,.,.,.,
O=C(CCN1CCN(C/C=C/c2ccccc2)CC1)Nc1ccc(Cl)cc1,i,i,i,i,i,.,.,.,.,.,.,
Cn1cccc1/C=C1\CC(C(C)(C)C)C/C(=C\c2cccn2C)C1=O (stereo not given),i,i,i,i,30*,182%*,i,i,i,i,i,
CC(NC(=O)C(=O)NCCN1CCN(C(=O)c2ccc([N+](=O)[O-])cc2)CC1)c1ccccc1 (stereo not given),i,i,i,i,i,.,.,.,.,.,.,
CSc1nc(SCC(N)=O)c2c3c(sc2n1)CN(C)CC3,-11*,i,i,i,i,-210%*,68%*,-38%*,47%*,i,i,
O=C(c1cccc(S(=O)(=O)Nc2ccccc2F)c1)N1CCN(c2ccccc2F)CC1,-6.5*,i,i,i,i,i,i,i,i,64%*,.,
Cn1c(=O)c(C(=O)Nc2ccccn2)c(O)c2ccccc21,-8.7*,i,i,i,i,.,.,.,.,i,i,TRPC4 sel inh 2=i;TRPC4 spec=-21%*;HEK293 MPD ctr 2-1=i;HEK293 MPD ctr-1=-327%*
OC(CCN1CCCCC1)(c1ccccc1)C1CCCCC1 (stereo not given),-5.2*,i,i,i,i,208%*,80%*,42%*,i,78%*,.,
Cc1ccccc1N(C(=O)c1snc(C(N)=O)c1N)C(C(=O)NCc1ccccc1)c1ccc(O)cc1 (stereo not given),i,i,i,i,i,.,.,.,.,.,.,
COC(=O)c1ccc(NC(=O)C2CCCN(S(C)(=O)=O)C2)cc1 (stereo not given),i,i,i,i,i,.,.,.,.,.,.,
CCCN1CCC(=O)N([C@H](CSc2ccc(OC)cc2)Cc2ccccc2)CC1,i,i,i,i,i,.,.,.,.,.,.,
O=S(=O)(NCc1ccccc1)c1ccc(-n2cccn2)cc1,i,i,i,i,i,.,.,.,.,.,.,
CCN(CC)CC(=O)Nc1cc(N(C)C)nc2ccccc12,-7.5*,i,i,i,i,.,.,.,.,68%*,i,TRPC4 sel inh 2=70%*;TRPC4 spec=-25%*;HEK293 MPD ctr 2-1=3.0%*;HEK293 MPD ctr-1=-474%*
COc1ccc(/C=C/C(=O)NC2CCN(Cc3ccccc3)CC2)cc1OC,i,i,i,i,i,.,.,.,.,.,.,
COc1ccc(Cl)cc1NC(=O)CN(C)C(=O)c1cc(-c2ccncc2)nc2ccccc12,i,i,i,i,i,.,.,.,.,.,.,
Cn1c(=O)c2sccc2n2c(CCCC(=O)Nc3ccccc3)nnc12,i,i,i,i,i,.,.,.,.,.,.,
c1ccc(-c2cc3c(N4CCN(c5ccccc5)CC4)ncnc3s2)cc1,i,i,i,i,i,.,.,.,.,.,.,
O=C(NCCS(=O)(=O)N1CCN(c2ccccc2F)CC1)c1cccs1,i,i,i,i,i,.,.,.,.,.,.,
Cc1ccccc1C(=O)NCCSc1ccccc1,-7.5*,i,i,i,i,.,.,.,.,i,i,TRPC4 sel inh 2=i;TRPC4 spec=3.9%*;HEK293 MPD ctr 2-1=i;HEK293 MPD ctr-1=2.1%*
CCOC(=O)CNC(=S)N(Cc1ccco1)Cc1ccccc1Cl,-5.8*,i,i,i,i,i,i,12%*,i,i,i,
COc1cc2c(cc1OC)C(c1ccc(-c3ccccc3Cl)o1)=NCC2,-6.2*,i,i,i,i,-190%*,i,-48%*,52%*,40%*,i,

# Bioassay records (PubChem)
